Data taken from publication PMC5884014 (Neoplasia (New York, N.Y.), 2017).
Marks after values point to notes of the source that are not given here.

Columns and labels:
LS174T = assay: Cytotoxicity assay; assay type: cell-based, human; details: Homo sapiens, LS174T, 72 h
Caco-2 = assay: Cytotoxicity assay; assay type: cell-based; details: Homo sapiens, Caco-2, 72 h
HT-29 = assay: Cytotoxicity assay; assay type: cell-based, human; details: Homo sapiens, HT-29, 72 h
RKO xenografts = assay: Anticancer activity in xenograft mouse model; assay type: in vivo, nude mice
[1] = Toxicology examination: complete blood counts; assay type: in vivo; details: ICR mice, 5-FU 50 mg/kg i.p., SL-1 30, oxaliplatin 7.5, cisplatin 7.5 mg/kg i.v.
RKO = assay: Cytotoxicity assay; assay type: cell-based, human; details: Homo sapiens, RKO, 72 h
FHC = assay: Cytotoxicity assay; assay type: cell-based, human; details: Homo sapiens, FHC, 72 h
RKO cells [2] = assay: Annexin V staining assay; assay type: cell-based, human
SW620 = assay: Cytotoxicity assay; assay type: cell-based, human; details: Homo sapiens, SW-620, 72 h
LoVo = assay: Cytotoxicity assay; assay type: cell-based, human; details: Homo sapiens, LoVo, 72 h
CRC cell lines = assay: Cytotoxicity, panel of CRC cell lines; assay type: cell-based; details: Homo sapiens, read-out: IC50 values in CRC cell lines
H3347 = assay: Cytotoxicity assay; assay type: cell-based, human; details: Homo sapiens, H3347, 72 h
[3] = test system: breast carcinoma MX-1 xenografts; details: cited from earlier work
RKO cells [4] = assay: Comet and modified comet assays; assay type: cell-based, human; details: 24 h, SL-1 0.75 μM, 5-FU […], alone or combined
In short: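 RKO cells were exposed to the test compound and/or 5-FU for 24 h and then processed by comet assay. The read-out was tail moment, reported as means ± SD (n = 3) and compared by Student's t test. Synergy on tail moment was expressed as a combination index (CI).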

[5] = Toxicology examination: serum biochemistry; assay type: in vivo; details: ICR mice, 5-FU 50 mg/kg i.p., SL-1 30, oxaliplatin 7.5, cisplatin 7.5 mg/kg i.v.
[6] = Toxicology examination: histopathology of kidney and liver; assay type: in vivo; details: ICR mice
Colo205 = assay: Cytotoxicity assay; assay type: cell-based, human; details: Homo sapiens, COLO 205, 72 h
[7] = test system: pGL4-WT and pGL4-MT luciferase reporters in RKO cells; assay: Luciferase reporter assay; assay type: cell-based, human; details: SL-1 for 2 h
pEGFP-N1 plasmid DNA = assay: Alkaline agarose gel shift assay; assay type: biochemical; details: 37°C, 2 h
HCT116 = assay: Cytotoxicity assay; assay type: cell-based, human; details: Homo sapiens, HCT-116, 72 h
DLD-1 = assay: Cytotoxicity assay; assay type: cell-based, human; details: Homo sapiens, DLD-1, 72 h
[8] = test system: HexA-rev and HexB-rev fragments; assay: Guanine-N7 alkylation, Maxam-Gilbert method; assay type: binding; details: 3'-end-labeled DNA, 37°C, 2 h, pH 7.4
In short: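 Sixty-four symmetrical hexanucleotide fragments (HexA-rev, HexB-rev) were 3′-end-labelled, gel-purified on polyacrylamide, and reacted with the test compound. Guanine-N7 alkylation sites were mapped by the Maxam-Gilbert method. A weighted consensus sequence logo was generated with Seq2Logo 3.4.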

Compound: Cc1cc(NNC(=O)Nc2ccc(N(CCCl)CCCl)cc2)c2cc3c(cc2n1)OCO3 [SL-1, N-{4-[Bis(2-chloroethyl)amino]phenyl}-2-(6-methyl[1,3]-dioxolo[4,5-g]quinolin-8-yl)-hydrazinecarboxamide]
- IC50 (LS174T): 4.55 ± 1.01 µM
- IC50 (Caco-2): 5.49 ± 3.07 µM
- IC50 (HT-29): 0.53 ± 0.11 µM
- tumor suppression (RKO xenografts; RKO xenograft (Figure 6A), SL-1 30 mg/kg Q2D×7 i.v., oxaliplatin 7.5 mg/kg, 5-FU 50 mg/kg): 61.8%
- tumor growth suppression (RKO xenografts; RKO xenograft, nude mice, day 29, SL-1 30 mg/kg i.v. every other day 7 times): approximately 65%
- BASO ([1]; 2 days): 0.00 ± 0.00 10^9/l
- EO ([1]; 2 days): 0.09 ± 0.03 10^9/l
- HCT ([1]; 2 days): 38.32 ± 3.18%
- HGB ([1]; 2 days): 12.34 ± 1.35 g/dL
- LYMPH ([1]; 2 days): 3.55 ± 0.98 10^9/l
- MCH ([1]; 2 days): 15.88 ± 0.48 pg
- MCHC ([1]; 2 days): 25.86 ± 1.72 g/dL
- MCV ([1]; 2 days): 58.18 ± 3.66 fL
- MONO ([1]; 2 days): 0.05 ± 0.03 10^9/l
- NEUT ([1]; 2 days): 0.54 ± 0.20 10^9/l
- PLT ([1]; 2 days): 1742.40 ± 273.56 10^9/l
- RBC ([1]; 2 days): 7.80 ± 1.03 10^12/l
- WBC ([1]; 2 days): 4.81 ± 1.00 10^9/l
- BASO ([1]; 14 days): 0.01 ± 0.01 10^9/l
- EO ([1]; 14 days): 0.13 ± 0.05 10^9/l
- HCT ([1]; 14 days): 46.28 ± 2.32%
- HGB ([1]; 14 days): 13.36 ± 0.74 g/dL
- LYMPH ([1]; 14 days): 4.17 ± 1.28 10^9/l
- MCH ([1]; 14 days): 15.58 ± 0.47 pg
- MCHC ([1]; 14 days): 28.84 ± 0.57 g/dL
- MCV ([1]; 14 days): 53.96 ± 1.92 fL
- MONO ([1]; 14 days): 0.12 ± 0.15 10^9/l
- NEUT ([1]; 14 days): 1.08 ± 0.36 10^9/l
- PLT ([1]; 14 days): 838.80 ± 57.98 10^9/l
- RBC ([1]; 14 days): 8.60 ± 0.68 10^12/l
- WBC ([1]; 14 days): 5.50 ± 1.64 10^9/l
- IC50 (RKO): 0.2 ± 0.08 µM
- IC50 (FHC): 71.5 ± 8.36 µM
- mode of cell death (RKO cells [2]): primarily triggered apoptosis
- IC50 (SW620): 0.14 ± 0.06 µM
- IC50 (LoVo): 0.61 ± 0.03 µM
- IC50 (CRC cell lines): 0.14 to 5.49 µM
- IC50 (H3347): 0.23 ± 0.03 µM
- growth of breast carcinoma MX-1 xenografts [3]: complete tumor remission
- tail moment (RKO cells [4]): 5.4 ± 0.8 μm
- ALP ([5]; 2 days): 331.75 ± 27.94 U/l
- ALT ([5]; 2 days): 24.50 ± 2.17 U/l
- AST ([5]; 2 days): 49.00 ± 3.24 U/l
- BUN ([5]; 2 days): 23.05 ± 2.22 mg/dL
- CRE ([5]; 2 days): 0.20 ± 0.00 mg/dL
- GLU ([5]; 2 days): 466.50 ± 146.80 mg/dL
- ALP ([5]; 14 days): 231.00 ± 85.33 U/l
- BUN ([5]; 14 days): 20.05 ± 2.37 mg/dL
- CRE ([5]; 14 days): 0.17 ± 0.06 mg/dL
- GLU ([5]; 14 days): 219.75 ± 35.85 mg/dL
- GOT/AST ([5]; 14 days): 47.50 ± 1.29 U/l
- GPT/ALT ([5]; 14 days): 22.00 ± 8.04 U/l
- liver histopathology ([6]; 2-day test): liver damage was insignificant
- kidney histopathology ([6]; 2 days after single dose): insignificant morphological injury in the kidney
- histopathological examination, overall ([6]; SL-1 30 mg/kg i.v.): no obvious nephrotoxicity or hepatotoxicity
- IC50 (Colo205): 0.46 ± 0.1 µM
- inhibition of luciferase reporter activity, pGL4-WT vs pGL4-MT [7]: inhibited the reporter activity of pGL4-WT more effectively than that of pGL4-MT
- concentration that induced moderate levels of ICLs (pEGFP-N1 plasmid DNA): 0.05 µM
- IC50 (HCT116): 0.34 ± 0.06 µM
- IC50 (DLD-1): 0.36 ± 0.07 µM

Compound: O=c1[nH]cc(F)c(=O)[nH]1 [5-FU, 5-fluorouracil]
- IC50 (LS174T): 18.6 ± 0.26 µM
- IC50 (Caco-2): > 50 µM
- IC50 (HT-29): 2.27 ± 0.41 µM
- BASO ([1]; 2 days): 0.01 ± 0.01 10^9/l
- EO ([1]; 2 days): 0.06 ± 0.01* 10^9/l
- HCT ([1]; 2 days): 27.94 ± 3.75 %
- HGB ([1]; 2 days): 10.58 ± 2.62 g/dL
- LYMPH ([1]; 2 days): 4.22 ± 0.45 10^9/l
- MCH ([1]; 2 days): 14.94 ± 3.04 pg
- MCHC ([1]; 2 days): 27.50 ± 4.71 g/dL
- MCV ([1]; 2 days): 57.06 ± 3.75 fL
- MONO ([1]; 2 days): 0.02 ± 0.01 10^9/l
- NEUT ([1]; 2 days): 0.78 ± 0.40 10^9/l
- PLT ([1]; 2 days): 873.00 ± 141.40** 10^9/l
- RBC ([1]; 2 days): 4.98 ± 1.72* 10^12/l
- WBC ([1]; 2 days): 5.09 ± 0.23 10^9/l
- BASO ([1]; 14 days): 0.01 ± 0.01 10^9/l
- EO ([1]; 14 days): 0.08 ± 0.01*** 10^9/l
- HCT ([1]; 14 days): 45.53 ± 1.61 %
- HGB ([1]; 14 days): 13.08 ± 0.25 g/dL
- LYMPH ([1]; 14 days): 2.62 ± 0.94 10^9/l
- MCH ([1]; 14 days): 16.25 ± 0.35 pg
- MCHC ([1]; 14 days): 28.73 ± 0.48 g/dL
- MCV ([1]; 14 days): 56.48 ± 1.73 fL
- MONO ([1]; 14 days): 0.06 ± 0.10 10^9/l
- NEUT ([1]; 14 days): 0.64 ± 0.17 10^9/l
- PLT ([1]; 14 days): 745.75 ± 116.31* 10^9/l
- RBC ([1]; 14 days): 8.06 ± 0.24*** 10^12/l
- WBC ([1]; 14 days): 3.40 ± 1.21 10^9/l
- IC50 (RKO): 6.15 ± 1.63 µM
- IC50 (FHC): 21.9 ± 2.49 µM
- mode of cell death (RKO cells [2]): mainly caused necrotic cell death
- IC50 (SW620): 18.5 ± 4.05 µM
- IC50 (LoVo): 25.8 ± 0.74 µM
- IC50 (H3347): 5.89 ± 0.5 µM
- tail moment (RKO cells [4]): 3.9 ± 0.4 μm
- ALP ([5]; 2 days): 359.25 ± 72.22 U/l
- ALT ([5]; 2 days): 23.25 ± 4.97 U/l
- AST ([5]; 2 days): 63.50 ± 13.24 U/l
- BUN ([5]; 2 days): 23.65 ± 1.50 mg/dL
- CRE ([5]; 2 days): 0.23 ± 0.1 mg/dL
- GLU ([5]; 2 days): 577.25 ± 36.55 mg/dL
- ALP ([5]; 14 days): 177.50 ± 119.69 U/l
- BUN ([5]; 14 days): 22.20 ± 3.42 mg/dL
- CRE ([5]; 14 days): 0.25 ± 0.10 mg/dL
- GLU ([5]; 14 days): 244.00 ± 86.63 mg/dL
- GOT/AST ([5]; 14 days): 53.00 ± 3.56 U/l
- GPT/ALT ([5]; 14 days): 46.50 ± 7.85 U/l
- IC50 (Colo205): 6.8 ± 3.05 µM
- IC50 (HCT116): 2.88 ± 0.33 µM
- IC50 (DLD-1): 16.9 ± 5.3 µM

Compound: Cc1ccc(Nc2c3ccccc3nc3c(C)cccc23)cc1NC(=O)Nc1ccc(N(CCCl)CCCl)cc1 [BO-1051]
- consensus sequence / binding pattern of guanine-N7 alkylation [8]: no distinct binding sequence
